# Measurements taken from ChEMBL document CHEMBL1134344, “Crystal structure of human cyclin-dependent kinase 2 in complex with the adenine-derived inhibitor H717” (J Med Chem, 2001).
# Assays:
# [1] = target: Cyclin-dependent kinase 1/cyclin B (Homo sapiens, UniProt P06493); test: Inhibition of human cyclic dependent kinase 1 (CDK1)/cyclin B; assay type: protein-complex assay
# A549 = test: Inhibition of A549 human lung tumor cell proliferation; assay type: functional, cell-based
# Summary of the method: (§1)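 Tumor cells harvested with trypsin-EDTA, trypan-blue-excluding cells counted, plated and left overnight at 37 °C; drug diluted in culture medium and added for 72 h (three days). Medium then removed, plates frozen at -80 °C ≥30 min, thawed, and CyQUANT-GR in lysis buffer added for 3-5 min at room temperature.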
# [2] = target: Cyclin-dependent kinase 2/cyclin E (Homo sapiens, UniProt P24941); test: Inhibition of cyclic dependent kinase 2 (CDK2)/cyclin E; assay type: protein-complex assay
# DMS-114 = test: Inhibition of DMS114 human lung tumor cell proliferation; assay type: functional, cell-based; summary of the method: as §1
# [3] = target: Cyclin-dependent kinase 4/cyclin D1 (Homo sapiens, UniProt P11802); test: Inhibition of cyclic dependent kinase 4 (CDK4)/cyclin D1; assay type: protein-complex assay
# Chain of Cyclin-dependent kinase 4/cyclin D1 (P11802 whole entry): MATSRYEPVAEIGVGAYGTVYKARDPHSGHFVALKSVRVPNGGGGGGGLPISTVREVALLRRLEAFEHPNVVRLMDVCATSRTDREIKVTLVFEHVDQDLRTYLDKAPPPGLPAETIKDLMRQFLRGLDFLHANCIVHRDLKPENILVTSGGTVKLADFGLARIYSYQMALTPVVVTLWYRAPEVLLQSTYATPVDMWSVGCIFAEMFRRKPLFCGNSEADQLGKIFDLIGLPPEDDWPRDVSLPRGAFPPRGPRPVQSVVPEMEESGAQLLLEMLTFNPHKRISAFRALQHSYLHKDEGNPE
# Chain of Cyclin-dependent kinase 4/cyclin D1 (P24385 whole entry, further chain): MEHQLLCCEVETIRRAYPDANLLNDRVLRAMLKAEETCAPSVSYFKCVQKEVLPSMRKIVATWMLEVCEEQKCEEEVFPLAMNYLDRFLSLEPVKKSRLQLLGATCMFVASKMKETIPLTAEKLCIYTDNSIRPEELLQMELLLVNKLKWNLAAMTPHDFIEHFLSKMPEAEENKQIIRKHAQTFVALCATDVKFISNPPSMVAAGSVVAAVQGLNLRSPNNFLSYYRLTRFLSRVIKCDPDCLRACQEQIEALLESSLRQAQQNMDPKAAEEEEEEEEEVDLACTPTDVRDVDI
# Summary of the method: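 Human CDK4 and cyclin D1 coexpressed in Sf9 cells (baculovirus, MOI 0.1 each, 72 h); 0.1 ng enzyme from clarified lysate. Substrate GST-Rb (0.5 µg) on glutathione-Sepharose beads. ATP 10 µM plus [γ33P]ATP; 30 min at 30 °C. Filtration, TNEN washes, scintillation counting; IC50 from increasing drug concentrations.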
# DU-145 = test: Inhibition of DU-145 human prostate tumor cell proliferation; assay type: functional, cell-based; summary of the method: as §1
# HCT-15 = test: Inhibition of HCT-15 human colon tumor cell proliferation; assay type: functional, cell-based; summary of the method: as §1
# HT-29 = test: Inhibition of HT-29 human colon tumor cell proliferation; assay type: functional, cell-based; summary of the method: as §1
# MDA-MB-231 = test: Inhibition of MDA-MB-231 human breast tumor cell proliferation; assay type: functional, cell-based; summary of the method: as §1
# MCF7 = test: Inhibition of MCF-7 human breast tumor cell proliferation; assay type: functional, cell-based; summary of the method: as §1
# PC-3 = test: Inhibition of PC-3 human prostate tumor cell proliferation; assay type: functional, cell-based; summary of the method: as §1
IC50 [1],IC50 (A549),IC50 [2],IC50 [3],IC50 (DU-145),IC50 (HCT-15),IC50 (HT-29),IC50 (MDA-MB-231),IC50 (MCF7),IC50 (PC-3),Compound,IC50 (DMS-114)
52 nM,–,–,–,–,–,–,–,–,–,N[C@H]1CC[C@H](Nc2nc(NCc3ccccc3)c3ncn(C4CCCC4)c3n2)CC1,–
2000 nM,6100 nM,720 nM,8800 nM,5600 nM,8600 nM,5700 nM,5200 nM,3300 nM,3900 nM,C[C@H](Nc1nc(N[C@H]2CC[C@H](N)CC2)nc2c1ncn2C1CCCC1)c1ccccc1,6600 nM
70 nM,1600 nM,24 nM,780 nM,1300 nM,3300 nM,2000 nM,1700 nM,1300 nM,600 nM,N[C@H]1CC[C@H](Nc2nc(NCC3CC3)c3ncn(C4CCCC4)c3n2)CC1,1400 nM
226 nM,1000 nM,50 nM,2000 nM,1600 nM,2100 nM,1200 nM,1000 nM,600 nM,1400 nM,N[C@H]1CC[C@H](Nc2nc(NCc3cccc(I)c3)c3ncn(C4CCCC4)c3n2)CC1,1000 nM
